High-throughput results: PubChem BioAssay, several laboratories
S1P3 agonist = activates the human S1P3 receptor. activation, % at 4.5 µM. S1P3 NFAT-BLA reporter cells, agonism, FRET ratio; relative to 1 µM S1P, basal subtracted. 60,000 compounds, 0.1% hits;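 active means activation above the screen-wide mean plus 3 SD, cut at about 4.5% in these data, passing the limit was not always enough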
Target sequence (Q99500 whole entry, looked up): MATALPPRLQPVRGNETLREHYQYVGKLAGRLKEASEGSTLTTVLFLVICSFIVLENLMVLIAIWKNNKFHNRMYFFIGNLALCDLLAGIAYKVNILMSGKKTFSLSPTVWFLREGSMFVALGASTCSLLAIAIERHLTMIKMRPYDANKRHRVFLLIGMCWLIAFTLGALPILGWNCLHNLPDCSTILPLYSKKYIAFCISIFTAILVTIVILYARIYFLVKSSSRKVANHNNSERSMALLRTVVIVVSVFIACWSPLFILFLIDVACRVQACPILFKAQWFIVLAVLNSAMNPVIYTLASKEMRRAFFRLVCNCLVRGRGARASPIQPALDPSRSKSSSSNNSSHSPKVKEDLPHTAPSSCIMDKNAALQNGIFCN
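material = human S1P3 NFAT-BLA reporter CHO cells | schedule = 4 h compound at 37 °C, 2 h substrate at RT | measured by = fluorescent BLA substrate, ex 405 nm, em 460/535 nm ratio | controls = 1 µM S1P reference | replication = primary once, confirmation triplicate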
M1 antag = antagonists of rat M1 muscarinic receptor. CHO-M1 cells, Fluo-4 calcium, ACh EC80 antagonist mode; active compounds read low. B-score at 10 µM. 64,000 compounds, 3.4% hits. AID 628;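 active means calcium fluorescence response, raw or row-and-column corrected B-score, differing from the plate sample mean either way at a set confidence level, mostly lower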
JNK3 blocker = inhibitors of human JNK3 kinase; inhibition, % at 8 µM; P53779; 60,000 compounds, 0.61% hits; AID 746; purified JNK3 kinase activity, HTS; in the data active means inhibition above about 17%;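 further: 0% = DMSO and 100% = reference inhibitor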
Jurkat viability = cytotoxicity toward Jurkat cells; Jurkat E6.1 viability, ATP luminescence, 48 h; inhibition, % at 4 µM; 56,000 compounds, 1.2% hits;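 active means inhibition above the mean inhibition of all tested compounds plus 3 SD, cut at about 28% in these data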
M1 ag = agonists of M1 muscarinic receptor | CHO-M1 cells, Fluo-4 calcium fluorescence, agonist mode; active compounds read high | B-score at 10 µM | 64,000 compounds, 3% hits | AID 626;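 active means fluorescence rise, raw or as B-score row- and column-corrected plate score, outside the 99.7% band of its plate's samples, either direction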
S1P1 ag pot = S1P1 (human) agonism or agonism potentiation | S1P1 CRE-bla cells, forskolin, beta-lactamase FRET, potentiator mode; S1P1 agonist co-added at EC20, 2 nM; 100% = saturating reference agonist, 0% = basal | activation, % at 9.5 µM | 56,000 compounds, 0.57% hits;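 active means activation above a cutoff set at the mean activation of all tested compounds plus 3 SD, cut at about 54% in these data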;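 further: forskolin at 4 µM as EC80 and the EC20 agonist is SEW2871; 100% = SEW2871 at its EC100 plus forskolin at EC80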
M1 ag confirm = confirmation of rat M1 muscarinic receptor agonists. fluorescence change (max-min) at 10 µM. 1,700 compounds, 19% hits. shares compounds with M1 ag. CHO-M1 cells, Fluo-4 calcium fluorescence, agonist mode; actives lie on both sides;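 active means fluorescence change differs from the solvent-only DMSO control mean at a set confidence level in both duplicate runs; inconclusive means differs from solvent-only control mean in just one of two runs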;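 further: an EC20 dose of acetylcholine follows compound addition during the same imaging run; raw fluorescence intensity difference in instrument units with no normalization to controls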
M4 ag counter = counter-screen for M1 agonists: activity at rat M4 receptor; fluorescence change (max-min) at 10 µM; shares compounds with M1 ag; CHO M4/Gqi5 cells, Fluo-4 calcium fluorescence, agonist mode; actives lie on both sides; 1,700 compounds, 9% hits;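 active means fluorescence change differing from the plate's solvent-only control wells at 99.7% confidence in both duplicates, whether higher or lower; inconclusive means differs from solvent controls in only one of two duplicates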
Numbers without * were called inactive; ? = inconclusive; . = no result given. An excerpt weighted towards active compounds, which were near 7.4% of everything screened.

SMILES	S1P3 agonist	M1 antag	JNK3 blocker	Jurkat viability	M1 ag	S1P1 ag pot	M1 ag confirm	M4 ag counter
O=c1n(-c2ccccc2)c(=O)n(Cc2ccccn2)n1Cc1ccccn1	0	-0.062	-1	-1	0.98	4	.	.
CN(C(=O)c1cnccn1)c1nnc(-c2cccnc2)s1	0	0.92	1	-7	-0.034	7	.	.
Clc1ccc2nc(NC3=NCN(CCN4CCOCC4)CN3)nc(-c3ccccc3)c2c1	-1	-15*	1	12	0.8	-22	.	.
CC(C)(C)OC(=O)N1CCC[C@H]1C(=O)NCC1CCC(C(=O)O)CC1 (stereo partly drawn)	0	-0.087	0	-11	0.05	12	.	.
C[C@H](NC(=O)OC(C)(C)C)c1nnc(SCC(=O)c2ccc(Cl)cc2)o1	-1	-2.3	-5	8	5.5*	31	7.4	-11
CCCCCCc1cc2cc(C(=O)NC)c(=N)oc2cc1O	-2	-15*	-5	.	401*	5	3193*	2756*
CC1(C)Cc2c(c(N3CCOCC3)nc3sc(-c4ccc(C(=O)O)o4)c(N)c23)CO1	-1	-0.21	-13	12	-1.7	1	.	.
COc1cccc(NC(=O)Cn2cc3c(n2)CCCCC3)c1	0	0.083	1	1	-0.19	6	.	.
CCn1c(SCC(=O)c2cc(C)n(-c3ccc(C(=O)OC)cc3)c2C)nnc1-c1cccnc1	0	-2.1	5	6	3.9*	-8	-20*	?
O=C(OCC(=O)N1CCN(C(=O)c2ccco2)CC1)c1ccccc1OCc1ccc(Cl)cc1	1	0.083	-2	-11	4.5*	2	-18	?
O=C(Oc1ccccc1)c1c(Cl)cccc1P(=O)(O)O	-2	-0.73	6	.	-0.76	-3	.	.
COCCOC(=O)c1[nH]c2c(c1C)C(=O)CC(c1ccccc1)C2 (stereo not drawn)	.	0.18	.	.	-0.18	.	.	.
Cc1ccc(-n2c(O)c(/C=N/n3cnnc3)c3ccccc3c2=O)cc1	1	0.14	8	-2	26*	-2	121*	54
O=C(c1cn(-c2ccccc2)nc1-c1cccs1)N1CCN(c2ccccn2)CC1	0	-0.33	3	-2	0.34	-4	.	.
O=C1C2=C(SCCS2)C(=O)N1c1ccccc1	0	-0.22	-2	1	-1.2	-5	.	.
CCn1c(SCC(=O)N2CCCC2)nc2c1c(=O)n(C)c(=O)n2C	-1	.	-2	6	.	-12	.	.
Cc1onc(COc2ccccc2O)c1Br	0	-0.22	-5	0	0.0074	1	.	.
O=C(CSc1nnnn1C1CC2CCC1C2)Nc1ccnc2ccccc12 (stereo not drawn)	-2	-2.1*	-1	100*	19*	.	12	-1.3
Cc1ccc2c(c1)c1nc3ccccc3nc1n2CCN1CCOCC1	0	-0.02	2	-2	7.2*	-79	-9	-21
Cc1cc(N2CCN(c3ccccc3)CC2)n2c(n1)nc1ccccc12	0	-0.41	4	4	7.5*	1	-32*	-63
C=C(C)CN1CCN(c2c(CCC#N)c(C)c(C#N)c3nc4ccccc4n23)CC1	-2	0.065	-1	.	5.7*	-11	7.4	0.77
COc1ccc(S(=O)(=O)NCCOc2ccccc2)cc1OC	-1	-0.27	8	-1	2.3*	-4	-11	-22
CCOC(=O)CCc1c(C)c(C#N)c2nc3ccccc3n2c1-n1ccnc1C	0	0.41	-9	.	-0.059	-11	.	.
Cn1c2ccccc2c2cnn(CC(=O)N3CCN(c4ncccn4)CC3)c(=O)c21	-1	-0.45	1	9	0.44	11	.	.
COC(=O)CSc1cc(SCC(=O)OC)c(C#N)c(SCC(=O)OC)c1	-1	-1.1	-8	3	9.5*	-14	-21	-64*
COc1ccc(C2C(C(=O)c3cccs3)=C(O)C(=O)N2c2nnc(C)s2)cc1OC (stereo not drawn)	0	-1.5	7	-8	68*	-16	96*	42
CCS(=O)(=O)N1CCN(Cc2nc3ccccc3c(=O)[nH]2)CC1	.	-0.4	.	.	0.19	.	.	.
